Screening results deposited in PubChem BioAssay by several laboratories.
Most compounds without a hit are left out; they make up all but 2.5% or so of the library.
Tb hexokinase = T. brucei hexokinase 1 inhibition. recombinant TbHK1, G6PDH-coupled NADH A340. inhibition, % at 10 µM. actives 0.11% (n = 220,000). AID 1430;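 active = inhibition of 50% or more in the single-dose primary screen; inactive = inhibition below 50%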
EP2 antag = EP2 receptor (human) inhibition | P43116 | C6 glioma cells expressing human EP2, cAMP TR-FRET; cells stimulated with saturating PGE2 | inhibition, % at 25 µM | actives 0.52% (n = 260,000) | AID 1422;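 active = percent inhibition above 40 after rounding to a whole number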;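 note: rat C6 glioma host cells with rolipram phosphodiesterase inhibitor present; the protocol text gives 20 µM as final concentration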
EP2 modulator = modulators of human EP2 prostaglandin E2 receptor; P43116; EP2-expressing cells, cAMP HTRF FRET, PGE2 co-stimulation; induction, % at 25 µM; actives 0.83% (n = 260,000); AID 940;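 active = compounds whose cAMP rise, as percent of the full-agonist control response, exceeds 60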;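 note: rat C6 glioma line stably carrying human EP2 under a CMV promoter; the protocol text gives 20 µM as final concentration; 100% = response of wells given 1 µM PGE2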
PHOSPHO1 block = PHOSPHO1 (human) inhibition; Q8TCT1; recombinant PHOSPHO1, absorbance phosphatase assay; inhibition, % at 13.3 µM; actives 1.1% (n = 290,000); AID 1565; in the data active = inhibition above about 60%
HKDC1 inh = inhibitors of human hexokinase HKDC1; AID 493160; actives 0.16% (n = 340,000); recombinant HKDC1, G6PDH/diaphorase resazurin coupled fluorescence; Q2TB90; inhibition, % at 20 µM;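 active = inhibition above about 35% when tested at 20 µM, limit read from the data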;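 note: plate controls were DMSO wells with enzyme for no effect and DMSO wells lacking enzyme for full effect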
Target sequence (Q2TB90 whole entry, looked up): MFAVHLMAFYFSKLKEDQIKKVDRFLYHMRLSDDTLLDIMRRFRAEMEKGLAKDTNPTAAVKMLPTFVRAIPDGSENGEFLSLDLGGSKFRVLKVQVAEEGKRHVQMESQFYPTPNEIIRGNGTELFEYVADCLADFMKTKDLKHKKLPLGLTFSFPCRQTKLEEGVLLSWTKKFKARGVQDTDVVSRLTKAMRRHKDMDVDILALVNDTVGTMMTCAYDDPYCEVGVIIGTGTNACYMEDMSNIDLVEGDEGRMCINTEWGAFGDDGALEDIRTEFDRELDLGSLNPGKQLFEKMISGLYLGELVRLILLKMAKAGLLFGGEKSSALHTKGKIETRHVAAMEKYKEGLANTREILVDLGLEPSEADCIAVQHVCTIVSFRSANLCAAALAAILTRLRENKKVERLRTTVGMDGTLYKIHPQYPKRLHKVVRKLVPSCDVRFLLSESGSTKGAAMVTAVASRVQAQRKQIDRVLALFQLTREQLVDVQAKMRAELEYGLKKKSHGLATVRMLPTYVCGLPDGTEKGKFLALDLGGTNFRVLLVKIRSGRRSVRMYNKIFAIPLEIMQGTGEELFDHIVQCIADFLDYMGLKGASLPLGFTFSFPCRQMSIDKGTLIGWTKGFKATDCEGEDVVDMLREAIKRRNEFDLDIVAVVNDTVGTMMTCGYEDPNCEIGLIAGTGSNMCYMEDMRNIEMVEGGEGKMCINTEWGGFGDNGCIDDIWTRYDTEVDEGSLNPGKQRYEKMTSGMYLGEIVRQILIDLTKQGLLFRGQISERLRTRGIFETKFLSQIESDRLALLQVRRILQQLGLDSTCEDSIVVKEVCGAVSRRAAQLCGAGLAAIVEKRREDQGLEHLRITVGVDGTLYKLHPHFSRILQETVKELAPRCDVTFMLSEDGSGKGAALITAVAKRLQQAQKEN
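test system = in-house recombinant HK5 (HKDC1) enzyme | amount = HKDC1 at 5 µg/mL | control set = DMSO-enzyme wells negative, buffer-substituted wells positive | compound = one dose of 20 µM, 1% DMSO | schedule = reaction time 90 min, room temperature, protected from light | technique = resorufin fluorescence at 613 nm | reagent = glucose with 1 mM ATP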
PfGluPho inh = PfG6PD (Plasmodium falciparum) enzyme inhibition; PfGluPho enzyme, NADPH resazurin-diaphorase fluorescence; inhibition, % at 20 µM; actives 0.78% (n = 350,000); AID 504690;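 active = inhibition reaching at least a set limit at 20 µM in the primary screen, cut at about 59% in these data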;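 note: 0% = DMSO wells with substrate and 100% = DMSO wells lacking glucose-6-phosphate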
PfG6PD confirm = PfG6PD inhibition, single-dose confirmed. shares compounds with PfGluPho inh. recombinant PfGluPho, NADPH-diaphorase-resazurin fluorescence. inhibition, % at 20 µM. actives 34% (n = 2,400). AID 504753;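 active = inhibition of at least 50% at 20 µM in any single replicate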;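 note: 0% = DMSO with substrate and 100% = DMSO lacking glucose-6-phosphate substrate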
Diaphorase 10uM = counter-screen for P. falciparum G6PD inhibitors: diaphorase inhibitors, oxidizers; inhibition, % at 20 µM; AID 504862; diaphorase-coupled resazurin reduction, fluorescence, NADPH 10 uM; actives 39% (n = 820); shares compounds with PfGluPho inh;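 active = average inhibition reaching 50% or more with the compound at 20 µM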;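 note: resorufin red fluorescence formed as diaphorase reduces resazurin using NADPH; 0% = DMSO with enzyme and 100% = DMSO without enzyme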
Diaph ctr 30uM = counter-screen for P. falciparum G6PD inhibitors: diaphorase inhibitors, oxidizers; shares compounds with PfGluPho inh; Diaphorase/resazurin coupled assay, resorufin fluorescence, 30 uM NADPH; inhibition, % at 20 µM; actives 29% (n = 820); AID 504863;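 active = inhibition averaging 50% or more, tested at 20 µM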;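 note: 0% = DMSO with enzyme and 100% = DMSO wells lacking diaphorase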
An asterisk follows results filed as active.

How did Cc1cc(Cl)ccc1OCC(=O)Nc1ccccc1N1CCN(S(C)(=O)=O)CC1 do in these assays?
EP2 antag: 14; EP2 modulator: 3

Results for COc1ccc(-n2c(=S)[nH]c3[nH]ncc3c2=O)cc1 ?
Tb hexokinase: -7; EP2 antag: 6; EP2 modulator: 9; PHOSPHO1 block: -104; HKDC1 inh: 0; PfGluPho inh: 50

How did CCOC(=O)C(CC)Sc1nc2c(c(=O)[nH]c(=O)n2C)n1Cc1ccc(Cl)cc1 (stereo not given) do in these assays?
EP2 antag: 11; EP2 modulator: 52

How did O=[N+]([O-])c1cnc(Sc2ccncn2)c([N+](=O)[O-])c1 do in these assays?
PfGluPho inh: 80*; PfG6PD confirm: 59*; Diaphorase 10uM: 9; Diaph ctr 30uM: 13

What do the screens show for `O=C(NCCn1cc(SCc2ccccc2)c2ccccc21)c1c(F)cccc1F`?
Tb hexokinase: -2; EP2 antag: 10; EP2 modulator: 16; PHOSPHO1 block: -18; HKDC1 inh: -2; PfGluPho inh: 64*; PfG6PD confirm: -20

What do the screens show for `Cc1cccc(NC(=O)CSc2nc3c(C)ccc(C)c3cc2C#N)c1`?
EP2 antag: 4; EP2 modulator: 11

How did Cc1ccc(NC(=O)c2ccc(Cl)c(N3C(=O)C=CC3=O)c2)cc1 do in these assays?
Tb hexokinase: 5; EP2 antag: 125*; EP2 modulator: -38; PHOSPHO1 block: -41; HKDC1 inh: 2; PfGluPho inh: 100*; PfG6PD confirm: 100*; Diaphorase 10uM: -22; Diaph ctr 30uM: -7

What do the screens show for `c1ccc(OCc2nnc3n2N=C(c2ccccc2)CS3)cc1`?
Tb hexokinase: 4; EP2 antag: 9; EP2 modulator: -4; PHOSPHO1 block: 59; HKDC1 inh: -11; PfGluPho inh: 100*; PfG6PD confirm: 58*; Diaphorase 10uM: 41; Diaph ctr 30uM: 29

What do the screens show for `O=C(NC1CC1)[C@H]1C=CCN1C(=O)c1cccs1`?
EP2 antag: 5; EP2 modulator: -6

Results for O=C(COC(=O)c1ccc2c(c1[N+](=O)[O-])C(=O)c1ccccc1C2=O)NC1CC1 ?
Tb hexokinase: -11; EP2 antag: 17; EP2 modulator: -52; PHOSPHO1 block: 21; HKDC1 inh: 25; PfGluPho inh: 60*; PfG6PD confirm: 54*; Diaphorase 10uM: 26; Diaph ctr 30uM: 28

What do the screens show for `CCOc1ccc(C2/C(=C(\O)c3ccc(OC)c(OC)c3)C(=O)C(=O)N2c2cc(C)on2)cc1OC` (stereo not given)?
Tb hexokinase: -21; EP2 antag: 15; EP2 modulator: 31; PHOSPHO1 block: -56; HKDC1 inh: -4; PfGluPho inh: -24

How did CC1CCc2nc3sc4c(c3c(N)c2C1)CCCC4 (stereo not given) do in these assays?
Tb hexokinase: 4; EP2 antag: 10; EP2 modulator: -49; PHOSPHO1 block: -5; HKDC1 inh: -1; PfGluPho inh: 91*; PfG6PD confirm: 41

What do the screens show for `CC(C)(C)c1nc2ccccc2c2nnc(SCC(=O)NCc3ccc(F)cc3)n12`?
EP2 antag: 6; EP2 modulator: 6

What do the screens show for `CC(=O)C1=C(O)C(=O)NC1c1ccc(C)cc1` (stereo not given)?
EP2 antag: 10; EP2 modulator: 19

How did Oc1c(Br)cc(Br)cc1C=Nc1cccc2ncccc12 do in these assays?
HKDC1 inh: 31; PfGluPho inh: 48; PfG6PD confirm: 36

How did Cc1ccc2[nH]c(O)c(N=NC(=O)c3ccc(NS(=O)(=O)c4cccs4)cc3)c2c1 do in these assays?
Tb hexokinase: -13; EP2 antag: 3; EP2 modulator: -18; PHOSPHO1 block: 15; HKDC1 inh: 8; PfGluPho inh: -17

What do the screens show for `CC(=O)Nc1cc([N+](=O)[O-])ccc1OCc1ccccc1`?
HKDC1 inh: 0; PfGluPho inh: 72*; PfG6PD confirm: 50*; Diaphorase 10uM: 45; Diaph ctr 30uM: 37

Results for CCOc1cc2c(cc1CN[C@@H]1CCC(=O)N[C@H]1c1cc(OC)ccc1F)OCO2 ?
EP2 antag: 12; EP2 modulator: -37

What do the screens show for `Cc1ccsc1/C=N/NC(=S)NCc1ccccc1`?
Tb hexokinase: -3; EP2 antag: 0; EP2 modulator: -22; PHOSPHO1 block: 8; HKDC1 inh: -9; PfGluPho inh: 18

Results for Cc1ccc(S(=O)(=O)NC2c3cccc4cccc(c34)C2Sc2nncn2C)cc1 (stereo not given) ?
Tb hexokinase: -1; EP2 antag: 4; EP2 modulator: 13; PHOSPHO1 block: -16; HKDC1 inh: -14; PfGluPho inh: 1

How did Clc1ccc2[nH]cc(-c3nnnn3-c3ccccc3)c2c1 do in these assays?
Tb hexokinase: 1; EP2 antag: 7; EP2 modulator: -38; PHOSPHO1 block: 41; HKDC1 inh: 8; PfGluPho inh: 96*; PfG6PD confirm: 36

Results for Cc1ccc(C)c(NC(=O)CN(C)C(=O)c2ccc3[nH]c4c(c3c2)CC(C)CC4)c1 (stereo not given) ?
HKDC1 inh: 1; PfGluPho inh: 70*; PfG6PD confirm: 20

How did Cc1ccc(C)c(NC(=S)Nc2cccc3cnccc23)c1 do in these assays?
Tb hexokinase: 2; EP2 antag: 6; EP2 modulator: -40; PHOSPHO1 block: 51; HKDC1 inh: 20; PfGluPho inh: 101*; PfG6PD confirm: -2

Results for S=c1[nH]c(-c2ccc(Cl)cc2)cs1 ?
Tb hexokinase: 0; EP2 antag: 17; EP2 modulator: -15; PHOSPHO1 block: 36; HKDC1 inh: 6; PfGluPho inh: 62*; PfG6PD confirm: 3

How did COc1cc(/C=C/C(=O)Nc2nnc(CC(C)(C)C)s2)cc(OC)c1OC do in these assays?
Tb hexokinase: -1; EP2 antag: 4; EP2 modulator: -22; PHOSPHO1 block: 13; HKDC1 inh: -19; PfGluPho inh: 59*; PfG6PD confirm: 35

Results for COc1ccc2nc3ccccc3nc2c1N ?
Tb hexokinase: -14; EP2 antag: 10; EP2 modulator: -62; PHOSPHO1 block: 42; HKDC1 inh: 17; PfGluPho inh: 71*; PfG6PD confirm: 14

What do the screens show for `CNS(=O)(=O)c1ccc2nc(NC(=O)c3ccc(N4C(=O)CCC4=O)cc3)sc2c1`?
Tb hexokinase: -34; EP2 antag: 8; EP2 modulator: -16; PHOSPHO1 block: -47; HKDC1 inh: 0; PfGluPho inh: 64*; PfG6PD confirm: 41

What do the screens show for `CCn1c(NC(=O)c2ccc(C)cc2)c2ccccc2nc1=O`?
Tb hexokinase: -6; EP2 antag: 10; EP2 modulator: 9; PHOSPHO1 block: 21; HKDC1 inh: -3; PfGluPho inh: 72*; PfG6PD confirm: 36

What do the screens show for `COc1ccc2c(c1)CC/C(=C\Nc1ccc3c(c1)OCO3)C2=O`?
Tb hexokinase: 8; EP2 antag: 16; EP2 modulator: -4; PHOSPHO1 block: -6; HKDC1 inh: 20; PfGluPho inh: 73*; PfG6PD confirm: 57*; Diaphorase 10uM: 3; Diaph ctr 30uM: 10

What do the screens show for `COc1ccc(C(C#N)Nc2ccccc2OC)cc1` (stereo not given)?
Tb hexokinase: -1; EP2 antag: 0; EP2 modulator: 6; PHOSPHO1 block: -5; HKDC1 inh: 2; PfGluPho inh: 6
